Source: PubChem
GalR3 antagonist: antagonists of human GalR3. hit rate 0.44% among 360,000. AID 651719. HEK293 GalR3-CNG cAMP membrane potential fluorescence; galR3 body fused to GalR1 C-terminus. inhibition, % at 3 µM;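 active means inhibition above the screen-wide average plus 3 SD, cut at about 13% in these data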;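 further: forskolin and galanin both at EC90 stimulate the cells; cAMP rise reported by CNG channel membrane potential dye signal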
Target sequence (O60755 1-299 limits assumed): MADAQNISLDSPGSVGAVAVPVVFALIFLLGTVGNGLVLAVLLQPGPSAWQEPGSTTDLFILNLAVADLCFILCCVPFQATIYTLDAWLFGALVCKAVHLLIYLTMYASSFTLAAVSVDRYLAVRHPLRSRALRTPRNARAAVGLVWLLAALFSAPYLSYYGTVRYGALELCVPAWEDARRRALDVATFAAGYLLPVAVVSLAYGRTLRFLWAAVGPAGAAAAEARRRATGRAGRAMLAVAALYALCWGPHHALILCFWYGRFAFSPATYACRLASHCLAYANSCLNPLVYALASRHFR
NR2E3 ag-1: agonists of human nuclear receptor NR2E3; Q9Y5X4; GST-NR2E3/biotin-RetCOR TR-FRET, 1536-well; inhibition of corepressor binding, % at 4.78 µM; hit rate 0.12% among 320,000; AID 2300;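 active means percent inhibition above the cutoff of mean plus 3 SD of all tested compounds, set per screening campaign, cut at about 20% in these data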
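system = GST-tagged NR2E3 plus biotinylated RetCOR corepressor | input = 1.35 nM GST-NR2E3 | also added = 7 nM biotin-RetCOR | schedule = 5 h incubation at 4 °C | measured by = TR-FRET with europium anti-GST and streptavidin-D2, 340 nm excitation | read-out = percent loss of FRET ratio relative to control wells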
PG9 binder: PG9 antibody binding by small molecule; TR-FRET gp120-PG9 antibody binding; inhibition, % at 6.7 µM; hit rate 0.43% among 360,000; in the data active means inhibition above about 8.5%
NR1D1 modulator: Rev-erb alpha (human) modulation. P20393. Rev-erbα–FITC-DNA binding, fluorescence polarization, 90 min. activity, % at 10 µM. hit rate 0.79% among 370,000. AID 1259318;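 active means activity above about 14%, limit read from the data; passing the limit was not always enough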
NR2E3 ag-2: agonists of human NR2E3 nuclear receptor; Q9Y5X4; CHO-S Gal4-NCOR/VP16-NR2E3 two-hybrid, luciferase; inhibition of corepressor binding, % at 3.98 µM; hit rate 0.35% among 360,000; AID 602229;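 active means inhibition above the mean of all tested compounds plus 3 SD, cut at about 70% in these data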;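 further: higher means lower luciferase signal from less NR2E3 corepressor binding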
NR1D1 mod conf: confirmation of modulators of human Rev-erb alpha DNA binding; shares compounds with NR1D1 modulator; AID 1259319; activation, % at 25 µM; Rev-erb alpha FITC-DNA binding, fluorescence polarization, 90 min; hit rate 61% among 3,000;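 active means activation at or above a set limit, or at least 3 SD above the negative control mean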
RORg counter: RORgamma DNA-binding activity, dose-response counter-screen; shares compounds with NR1D1 modulator; purified RORgamma protein-FITC-DNA binding, fluorescence polarization; IC50, µM; hit rate 8% among 910; AID 1259320;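 active means Compounds whose fitted half-maximal concentration for disrupting protein-DNA binding is below 10 micromolar; the record names Rev-erb in its text, so the target is in doubt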
Of the large screens only hits and unclear results are named; the others gave an inactive call (follow-up assays come after a bar, where shown). This is a sample that favours compounds with a hit; in the whole collection about 1.8% have one here.

CC(C)C1CC(N(C)C)=CC(=S)N1 (stereo unspecified)	none (no result: NR2E3 ag-1, NR2E3 ag-2)
Cc1ccc2nc(SCC(=O)N3c4ccccc4CC3C)c(C)cc2c1 (stereo unspecified)	NR1D1 modulator 28 | NR1D1 mod conf inactive
C[C@H]1[C@H](NCc2cccnc2)CC[C@@]23CCCN2C(=O)CCC[C@@H]13	none (no result: GalR3 antagonist, NR2E3 ag-1, PG9 binder, NR2E3 ag-2)
COc1ccc(-n2nnnc2SCC(=O)c2ccc3c(c2)OCCO3)cc1	NR1D1 modulator 63 | NR1D1 mod conf 64
Cn1c(Cc2cccs2)nnc1SCC(=O)Nc1ccc2c(c1)OCCO2	none (no result: GalR3 antagonist, NR2E3 ag-1, PG9 binder, NR2E3 ag-2)
Cc1cc(C(F)(F)F)n(-c2nc(C(=O)Nc3cccnc3)cs2)n1	none
CC(=O)N1CC(C)Sc2ccc(S(=O)(=O)NC3CCCCC3)cc21 (stereo unspecified)	none
O=C(CCCCn1c(=O)[nH]c2ccccc2c1=O)N1CCN(c2cccc(C(F)(F)F)c2)CC1	none
Cc1ccc(C(=O)CSc2ncnc3sc4c(c23)CCC(C)C4)cc1 (stereo unspecified)	NR1D1 modulator 68 (no result: NR2E3 ag-1) | NR1D1 mod conf 24
Cn1cc(C2N3CC4(C)CN2CC(C)(C3)C4=O)c2ccccc21 (stereo unspecified)	NR1D1 modulator 17 | NR1D1 mod conf 18
Cc1ccc(C)c(NC(=O)CSc2nc(C)cc(C)c2C#N)c1	NR1D1 modulator 38.0 | NR1D1 mod conf 25.2
CN1C2CCC1/C(=C\c1ccc(F)cc1)C(=O)/C2=C/c1ccc(F)cc1	none
CCOC(=O)C1CCN(C(=O)C(C)(C)NC(=O)Nc2ccc(Cl)cc2Cl)CC1	none (no result: GalR3 antagonist, NR2E3 ag-1, PG9 binder, NR2E3 ag-2)
Cc1cc2c(s1)c1cnn(Cc3cc(F)c(F)cc3F)c(=O)c1n2C	NR1D1 modulator 26 (no result: GalR3 antagonist, NR2E3 ag-1, PG9 binder, NR2E3 ag-2) | NR1D1 mod conf inactive
O=c1c2ccccc2c(-c2ccccc2)nn1-c1cc(Cl)cc(Cl)c1	NR1D1 modulator 31 | NR1D1 mod conf inactive
COc1ccc(S[C@]2(C(=O)N3CCN(c4ncccn4)CC3)CC(=O)N(C(=O)CCc3ccccc3)[C@@H]2c2ccc(OC)cc2)cc1	none (no result: GalR3 antagonist, NR2E3 ag-1, PG9 binder, NR2E3 ag-2)
O=C1/C(=C/c2ccc(O)c([N+](=O)[O-])c2)SC(=S)N1Cc1ccccc1	NR1D1 modulator 30 | NR1D1 mod conf inactive
O=C(/C=C/c1ccc2c(c1)OCO2)Nc1nc(-c2ccccc2)cs1	none
CCCNC(=O)c1ccc2snnc2c1	none
O=C(CN1CCN(c2nc(-c3ccccc3)cs2)CC1)Nc1ccc(F)cc1F	none (no result: GalR3 antagonist, NR2E3 ag-1, PG9 binder, NR2E3 ag-2)
OC(c1cc(F)cc(Cl)c1)c1ncc(-c2ccc3ccccc3c2)[nH]1 (stereo unspecified)	NR1D1 modulator 14 (no result: NR2E3 ag-1) | NR1D1 mod conf inactive
Cc1nn(C)c(C)c1NC(=O)CSc1nc(-c2ccccc2F)nc2c1cnn2-c1ccccc1	NR1D1 modulator 42 (no result: NR2E3 ag-1) | NR1D1 mod conf 63 | RORg counter inactive
CCc1ccc2nc(/N=C(\N)NC(=O)c3ccccc3)nc(C)c2c1	NR1D1 modulator 23 | NR1D1 mod conf inactive
COc1ccc(N(C)C(=O)Nc2ccc3nsnc3c2)cc1	none (no result: NR2E3 ag-1)
CCn1c(SCC(=O)Nc2ccc(C(C)=O)cc2)nc2nc3c(cc2c1=O)CCCC3	NR1D1 modulator 17 | NR1D1 mod conf inactive
COc1cc(C2C=C(C34CC5CC(CC(C5)C3)C4)NC(=S)N2)cc(OC)c1OC (stereo unspecified)	none
COC(=O)c1c(-c2cccc(C)c2)csc1NC(=O)C1CCCO1 (stereo unspecified)	NR1D1 modulator 24 | NR1D1 mod conf 27
CCN(CC)c1ccc(/C=C2\C(=N)N3N=C(CC(=O)N4CCOCC4)SC3=NC2=O)cc1	NR1D1 modulator 37 | NR1D1 mod conf 22
COc1ccc(-c2ccc(C3C(C#N)=C(N)Oc4n[nH]c(C)c43)o2)cc1 (stereo unspecified)	NR1D1 modulator 21.9 | NR1D1 mod conf 19.3
O=C(Nc1ccccc1[N+](=O)[O-])NC1CCCCN(Cc2ccc(Cl)cc2)C1=O (stereo unspecified)	none (no result: GalR3 antagonist, NR2E3 ag-1, PG9 binder, NR2E3 ag-2)
Cc1nc2c(C)cccn2c(=O)c1NC(=O)c1cccs1	none
